The source of these data is PubChem BioAssay AID651830 (Vanderbilt Specialized Chemistry Center, 2012).

The source made the active and inactive calls.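 Rule for the calls: active = inhibition above 50% in the panel binding assay; inactive = inhibition of 50% or less.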

This assay can be described thus: off-target binding across receptor panel, profiling panel, selectivity assay for mGlu3 NAM project, biochemical, Eurofins PanLabs, radioligand binding (AID 651830). As to conditions: at 10 µM, stronger effect = higher value. The procedure, abridged: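 Probe or stimulus: target-selective radioligand; Benchmarks: reference standards in each assay; Evaluation: % inhibition of radioligand binding; Measured by: radioligand binding displacement.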

Consider `COc1ccc(C#Cc2ccc(C(=O)N3CCC[C@@H](O)C3)c(F)c2)cc1`, for which the inhibition was 74% (active). For the same compound, the inhibition (measured here: 5-HT1A binding) was 71%. For the same compound, the inhibition (measured here: 5-HT2B binding) was -12%. The inhibition (measured here: N-type calcium channel binding) came out at 22%. Where the note is “measured here: P2X binding”, the inhibition turned out to be 31%. For the same compound, the inhibition (measured here: adenosine A3 binding) was found to be 45%. Further, the inhibition (measured here: alpha1D adrenergic binding) was 20%. Also, the inhibition (measured here: dopamine D3 binding) was found to be 24%. For the same compound, the inhibition (measured here: hERG binding) was 28%. For the same compound, under “measured here: kainate receptor binding”, the inhibition is 19%. For the setting “measured here: norepinephrine transporter binding”, the inhibition was determined as 25%. The inhibition (measured here: serotonin transporter binding) was -1%. The inhibition (measured here: sigma1 binding) came out at 33%.
